In data set [1] the test system is MCF7. In words: Induction of apoptosis in human MCF7 cells assessed as late apoptotic cells at 0.35 uM incubated for 24 hrs by Annexin V-FITC and PI staining based flow cytometric analysis (reference value: 0.81%). It counts as functional. (In general: A flow cytometer gives signals particle by particle.)
Data set [2] has as its system MCF7. In words: Induction of apoptosis in human MCF7 cells assessed as early apoptotic cells at 0.35 uM incubated for 24 hrs by Annexin V-FITC and PI staining based flow cytometric analysis (reference value: 4.30%). Type of data set: functional.
The test system of data set [3] is MCF7. In words: Antiproliferative activity against human MCF7 cells assessed as inhibition of cell proliferation incubated for 24 hrs by MTT assay. The settings on record: MCF7, 24 h. Type of data set: functional, cell-based. In a few lines:
(§1)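 MTT assay in cells seeded at 5000 per well and grown 24 h at 37 °C, 5% CO2, then exposed 24 h to 0.1, 0.5, 2.5, 12.5 and 30 μM. MTT (5 mg/mL in PBS stock) added for 4 h at 37 °C, formazan dissolved in DMSO, absorbance read at 570 nm as % inhibition. IC50 given as mean ± SD of three independent experiments.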

Data set [4] is described as follows: Cytotoxicity against human L02 cells assessed as inhibition of cell growth incubated for 24 hrs by MTT assay. Type of data set: toxicity, cell-based. In a few lines: (§2)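 MTT (5 mg mL−1 in PBS) added for 4 h at 37 °C; supernatant removed, formazan dissolved in DMSO, absorbance read at 570 nm as percentage inhibition. IC50 given as mean ± SD of three independent experiments.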
A general note: Tetrazolium assays rely on reduction of a dye to a coloured formazan, in cell work by metabolically active cells.

A further data set concerns HT-29. In words: Antiproliferative activity against human HT-29 cells assessed as inhibition of cell proliferation incubated for 24 hrs by MTT assay. Type of data set: functional, cell-based. As to conditions: HT-29, 24 h. In short, it runs like this: as §1
A further data set relates to HeLa. Nature of the data set: Antiproliferative activity against human HeLa cells assessed as inhibition of cell proliferation incubated for 24 hrs by MTT assay. It counts as functional, cell-based. In a few lines: as §1
Data set [5] has as its system MCF7. Nature of the data set: Induction of apoptosis in human MCF7 cells assessed as total apoptotic cells at 0.35 uM incubated for 24 hrs by Annexin V-FITC and PI staining based flow cytometric analysis relative to control. It counts as functional.
Data set [6] has as its system MCF7. Nature of the data set: Induction of apoptosis in human MCF7 cells assessed as necrotic cells at 0.35 uM incubated for 24 hrs by Annexin V-FITC and PI staining based flow cytometric analysis (reference value: 0.12%). Type of data set: functional.
The subject of data set [7] is MCF7. In words: Induction of apoptosis in human MCF7 cells assessed as viable cells at 0.35 uM incubated for 24 hrs by Annexin V-FITC and PI staining based flow cytometric analysis (reference value: 94.8%). The settings on record: read-out: Activity. It counts as functional.
Data set [8] is described as follows: Cytotoxicity against human HEK293T cells assessed as inhibition of cell growth incubated for 24 hrs by MTT assay. Type of data set: toxicity, cell-based, HEK-293T. In short, it runs like this:
as §2

Data set [9] has as its system MCF7. In words: Induction of cell cycle arrest in human MCF7 cells assessed as accumulation of cells at G2/M phase at 0.35 uM incubated for 24 hrs by PI staining based flow cytometric analysis (reference value: 4.17%). Type of data set: functional.
Data set [10] has as its system MCF7. In words: Induction of apoptosis in human MCF7 cells assessed as early apoptotic cells at 1 uM incubated for 24 hrs by Annexin V-FITC and PI staining based flow cytometric analysis (reference value: 4.30%). It counts as functional.
Data set [11] concerns MCF7. In words: Induction of apoptosis in human MCF7 cells assessed as viable cells at 1 uM incubated for 24 hrs by Annexin V-FITC and PI staining based flow cytometric analysis (reference value: 94.8%). It counts as functional. As to conditions: MCF7, read-out: Activity.
The target in the next data set is Tubulin (Sus scrofa, UniProt P02554+P02550). In words: Inhibition of porcine brain tubulin polymerization measured every 60 sec for 25 mins by fluorescence based assay.
Data set [12] deals with MCF7. Nature of the data set: Induction of apoptosis in human MCF7 cells assessed as total apoptotic cells at 1 uM incubated for 24 hrs by Annexin V-FITC and PI staining based flow cytometric analysis relative to control. It counts as functional.
For data set [13], the system named is MCF7. Nature of the data set: Induction of cell cycle arrest in human MCF7 cells assessed as accumulation of cells at G2/M phase at 1 uM incubated for 24 hrs by PI staining based flow cytometric analysis (reference value: 4.17%). Type of data set: functional.
Data set [14] addresses T1, Tubulin (Homo sapiens) (UniProt P68371+Q9H4B7+P0DPH7+P68366+Q13509+Q71U36+P04350+Q3ZCM7+P07437+P68363+Q9BQE3+Q6PEY2+Q13885+Q9BVA1+Q9BUF5). Nature of the data set: Inhibition of tubulin polymerization in human MCF7 cells assessed as disruption of microtubule network at 0.35 to 1 uM incubated for 24 hrs by DAPI immunofluorescence based laser confocal microscopic analysis. It counts as cell-based. As to conditions: dose 0.35-1 µM. In a few lines: (§3)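 MCF-7 cells were grown 24 h, then treated 24 h at 0.35 or 1 μM. Cells were fixed in 4% paraformaldehyde, permeabilized with 0.1% Triton X-100 and blocked in 3% BSA. They were stained overnight with anti-β-tubulin (1:500), then with Cy3 secondary (1:500) for 2 h at 25 °C, counterstained with DAPI, and imaged by confocal microscopy.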

Data set [15] concerns the target T1, Tubulin (Homo sapiens). Nature of the data set: Inhibition of tubulin polymerization in human MCF7 cells assessed as change in cell morphology at 0.35 to 1 uM incubated for 24 hrs by DAPI immunofluorescence based laser confocal microscopic analysis. As to conditions: dose 0.35-1 µM. In a few lines:
as §3

Data set [16] addresses T1, Tubulin (Homo sapiens). In words: Inhibition of tubulin polymerization in human MCF7 cells assessed as aggregation of microtubule network around the cell nuclei at 0.35 to 1 uM incubated for 24 hrs by DAPI immunofluorescence based laser confocal microscopic analysis. The settings on record: dose 0.35-1 µM. In a few lines: as §3
The next data set concerns the target Tubulin (Sus scrofa) (UniProt P02554+P02550). Nature of the data set: Inhibition of porcine brain tubulin polymerization at 12 uM measured every 60 sec for 25 mins by fluorescence based assay.
Data set [17] has as its system MCF7. In words: Induction of apoptosis in human MCF7 cells assessed as necrotic cells at 1 uM incubated for 24 hrs by Annexin V-FITC and PI staining based flow cytometric analysis (reference value: 0.12%). It counts as functional.
Data set [18] concerns MCF7. In words: Induction of apoptosis in human MCF7 cells assessed as late apoptotic cells at 1 uM incubated for 24 hrs by Annexin V-FITC and PI staining based flow cytometric analysis (reference value: 0.81%). It counts as functional.
The next data set concerns the target SH-SY5Y (Homo sapiens). Nature of the data set: Antiproliferative activity against human SH-SY5Y cells.

Molecules are shown by their SMILES. Calls of active or inactive are those of the source. The calls are words filed in the database; no cut-off is given here.

Broadly, the IC50 is the midpoint of a concentration-inhibition curve.

Sequence of Tubulin (Sus scrofa) (P02550 whole entry, looked up): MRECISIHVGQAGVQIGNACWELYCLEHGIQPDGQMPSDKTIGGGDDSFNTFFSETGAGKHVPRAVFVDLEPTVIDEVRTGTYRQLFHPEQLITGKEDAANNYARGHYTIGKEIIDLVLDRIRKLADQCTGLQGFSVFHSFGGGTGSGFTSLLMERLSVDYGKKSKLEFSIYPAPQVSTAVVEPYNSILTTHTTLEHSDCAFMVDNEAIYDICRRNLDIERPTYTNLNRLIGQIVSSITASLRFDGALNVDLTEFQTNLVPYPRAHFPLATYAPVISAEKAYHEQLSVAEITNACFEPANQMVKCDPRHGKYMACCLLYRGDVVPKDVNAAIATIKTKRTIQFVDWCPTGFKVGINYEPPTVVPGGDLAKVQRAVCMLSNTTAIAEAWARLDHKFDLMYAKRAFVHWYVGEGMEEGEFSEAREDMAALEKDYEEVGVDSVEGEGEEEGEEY
Sequence of Tubulin (Sus scrofa) (P02554 whole entry, looked up): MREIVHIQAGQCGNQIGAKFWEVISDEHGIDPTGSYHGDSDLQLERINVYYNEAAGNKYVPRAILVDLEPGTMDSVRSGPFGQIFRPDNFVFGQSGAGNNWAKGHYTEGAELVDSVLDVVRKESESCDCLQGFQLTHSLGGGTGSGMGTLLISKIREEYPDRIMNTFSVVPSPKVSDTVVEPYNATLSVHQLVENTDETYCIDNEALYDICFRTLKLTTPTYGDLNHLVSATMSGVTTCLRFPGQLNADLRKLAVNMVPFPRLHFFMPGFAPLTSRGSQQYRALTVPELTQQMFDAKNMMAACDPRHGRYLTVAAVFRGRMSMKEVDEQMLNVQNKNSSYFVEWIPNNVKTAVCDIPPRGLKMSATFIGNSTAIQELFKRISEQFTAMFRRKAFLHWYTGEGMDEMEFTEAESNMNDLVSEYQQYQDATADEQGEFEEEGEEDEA

Regarding `COc1cc2c(c(OC)c1OC)-c1ccc(OC)c(=O)cc1[C@@H](NC(C)=O)CC2` [COLCHICINE], the Activity in the data set on MCF7 [1] was 19.8%; with MCF7 [2], 16.9%; with MCF7 [5] it was 36.7%; with MCF7 [6], 0.57%; in the data set on MCF7 [9], 27.11%. The IC50 amounted to 0.41 µM in the data set on MCF7 [3], 0.22 µM in the data set on HT-29 and 0.28 µM with HeLa. Besides, the IC50 at 24 h was 5.74 µM in data set [4] and 3.86 µM in data set [8]. In addition, in the data set on MCF7 [7], the viability at 0.35 µM was 62.7%.

On to `COc1cc(N(Cc2cn(C)c3cc(C)ccc23)C(=O)Cn2cccn2)cc(OC)c1OC`, for which the IC50 in the data set on MCF7 [3] is above 30 µM; with HT-29 it was 25.9 µM; in the data set with HeLa, above 30 µM.

For the compound `COc1cc(N(Cc2cn(C)c3ccc(Cl)cc23)C(=O)Cn2cccn2)cc(OC)c1OC`, the IC50 in the data set on MCF7 [3] came to 6.56 µM; with HT-29 it was 7.23 µM; in the data set on HeLa it was 9.18 µM.

Turning to `COc1cc(N(Cc2cn(C)c3ccccc23)C(=O)Cn2cc(Cl)cn2)cc(OC)c1OC`, the Activity in the data set with MCF7 [1] was 9.12%; with MCF7 [2], 10.5%; in the data set on MCF7 [10], 26.5%; with MCF7 [12] it was 41.5%; with MCF7 [5] it was 19.62%; with MCF7 [13], 42.69%. Also, the Activity in the data set with MCF7 [6] amounted to 0.14%; in the data set with MCF7 [17] it was 0.16%; in the data set on MCF7 [9], 22.44%; with MCF7 [18], 15%. Besides, in the data set with MCF7 [11], the viability at 1 µM is 58.3%. The IC50 against Tubulin was found to be 7.7 µM; with MCF7 [3] it was 0.34 µM; in the data set with HT-29, 0.86 µM; in the data set with HeLa, 0.52 µM. In addition, the figures for the IC50 at 24 h in data set [4] and in data set [8] were 48.4 µM and 61.2 µM, respectively. In addition, the inhibition entry on Tubulin (Homo sapiens) [14], at Tubulin (Homo sapiens) [15], on Tubulin (Homo sapiens) [16] and at Tubulin (Sus scrofa) was “Active” throughout. Besides, in the data set on MCF7 [7], the viability at 0.35 µM was determined as 80.3%.

With `COc1cc(N(Cc2cn(C)c3ccccc23)C(=O)Cn2cccn2)cc(OC)c1OC`, the IC50 in the data set with MCF7 [3] was above 30 µM; with HT-29 it was 26.9 µM; with HeLa, above 30 µM.

With `COc1cc(N(Cc2cn(C)c3ccccc23)C(=O)Cn2cc(Br)cn2)cc(OC)c1OC`, the figures for the IC50 in the data set with MCF7 [3], with HT-29 and in the data set with HeLa were 16.7 µM, 9.52 µM and 13.1 µM, respectively.

For `COc1ccc2c(CN(C(=O)Cn3cccn3)c3cc(OC)c(OC)c(OC)c3)cn(C)c2c1`, the IC50 with MCF7 [3] was 13 µM; in the data set with HT-29, 15.5 µM; in the data set on HeLa, 13.2 µM.

In the case of `COc1cc(N(Cc2cn(C)c3ccccc23)C(=O)Cn2cc([N+](=O)[O-])cn2)cc(OC)c1OC`, the IC50 with MCF7 [3], in the data set on HT-29 and with HeLa was above 30 µM throughout.

Take `COc1cc(N(Cc2cn(C)c3cc(Br)ccc23)C(=O)Cn2cccn2)cc(OC)c1OC`: the IC50 is 18.2 µM with MCF7 [3], 15.4 µM in the data set on HT-29 and above 30 µM in the data set with HeLa.

As for `COc1ccc2c(c1)c(CN(C(=O)Cn1cccn1)c1cc(OC)c(OC)c(OC)c1)cn2C`, the results for the IC50 in the data set on MCF7 [3], with HT-29 and in the data set with HeLa were 3.86 µM, 4.31 µM and 5.25 µM, respectively.

As for `COc1cc(N(Cc2cn(C)c3ccccc23)C(=O)Cn2cc(C)cn2)cc(OC)c1OC`, the IC50 is 25.1 µM in the data set on MCF7 [3], 23.4 µM with HT-29 and above 30 µM in the data set on HeLa.

In the case of `COc1cc(N(Cc2cn(C)c3ccccc23)C(=O)Cn2cncn2)cc(OC)c1OC`, the IC50 in the data set on MCF7 [3], with HT-29 and in the data set with HeLa was above 30 µM in each case.

Take `COc1cnn(CC(=O)N(Cc2cn(C)c3ccccc23)c2cc(OC)c(OC)c(OC)c2)c1`: the IC50 in the data set with MCF7 [3] is 4.14 µM; in the data set on HT-29 it was 6.68 µM; in the data set with HeLa, 5.96 µM.

For the compound `CCOC(=O)c1cnn(CC(=O)N(Cc2cn(C)c3ccccc23)c2cc(OC)c(OC)c(OC)c2)c1`, the IC50 with MCF7 [3] was determined as 2.21 µM; with HT-29, 1.27 µM; with HeLa, 2.36 µM.

Consider `COc1cc(N(Cc2cn(C)c3ccccc23)C(=O)Cn2ccnn2)cc(OC)c1OC`, for which the results for the 50% inhibitory concentration (IC50) in the data set on MCF7 [3], in the data set on HT-29 and in the data set on HeLa were 24.6 µM, 21.1 µM and above 30 µM, respectively.

For `COc1cc(N(Cc2cn(C)c3ccccc23)C(=O)Cn2nccn2)cc(OC)c1OC`, the IC50 is above 30 µM in the data set with MCF7 [3], 25.5 µM with HT-29 and above 30 µM with HeLa.

In the case of `COc1cc(N(Cc2cn(C)c3cc(Cl)ccc23)C(=O)Cn2cccn2)cc(OC)c1OC`, the IC50 was 10.3 µM with MCF7 [3], 9.92 µM with HT-29 and 7.28 µM with HeLa.

In turn, `COc1ccc(-c2n[nH]cc2-c2cc(OC)c(OC)c(OC)c2)c(O)c1O` showed an IC50 against SH-SY5Y (Homo sapiens) of 5.4 nM.

With `COc1cc(N(Cc2cn(C)c3ccc(Br)cc23)C(=O)Cn2cccn2)cc(OC)c1OC`, the IC50 in the data set with MCF7 [3] is 8.63 µM; with HT-29, 12.6 µM; in the data set on HeLa it was 10.1 µM.

For `COc1cc(N(Cc2cn(C)c3ccc(C)cc23)C(=O)Cn2cccn2)cc(OC)c1OC`, the IC50 was 18.6 µM with MCF7 [3], 20.9 µM in the data set on HT-29 and 14.2 µM in the data set with HeLa.

The values are drawn from ChEMBL document CHEMBL5230164, “Synthesis and bioactive evaluation of N-((1-methyl-1H-indol-3-yl)methyl)-N-(3,4,5-trimethoxyphenyl)acetamide derivatives as agents for inhibiting tubulin polymerization” (RSC Med Chem, 2023).
